In ChEMBL document CHEMBL1128497, “Synthesis and in vitro and in vivo antitumor activity of a series of trans platinum antitumor complexes” (J Med Chem, 1995):
Values joined by “and” are separate entries in the source; they are usually repeats but may differ in a detail not shown here. Equal values may be shown once.

Experiments:
[1] = In vivo antitumor activity by i.p. administration against murine ADJ/PC6 (sc) plasmacytoma.; type: ADME, organism-based; conditions: mouse, ip
[2] = test system: 41M; test: In vitro antitumor activity against 41McisR cell line.; type: functional, cell-based, Homo sapiens
Procedure, shortened: (§1)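 Human ovarian carcinoma monolayers were grown in DMEM with 10% FCS, insulin and hydrocortisone under 10% CO2. Cells were seeded at 5 × 10^3–1 × 10^4 per well and left to attach overnight. Drugs were freshly dissolved in 0.9% saline (1 mM or 500 μM stocks) and added to quadruplicate wells for 96 h. Cell mass was read by SRB staining. IC50 values are means of at least two experiments.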

[3] = test system: 41M; test: In vitro antitumor activity against 41M cell line.; type: functional, cell-based, Homo sapiens; procedure, shortened: as §1
[4] = test system: SK-OV-3; test: In vitro antitumor activity against SK-OV-3 cell line.; type: functional, cell-based, Homo sapiens; procedure, shortened: as §1
[5] = test system: CH1; test: In vitro antitumor activity against CH1cisR cell line.; type: functional, cell-based, Homo sapiens; procedure, shortened: as §1
[6] = test system: Mus musculus; test: In Vivo Antitumor activity by ip administration against Murine ADJ/PC6 (sc) Plasmacytoma in mice; type: functional, organism-based; conditions: Plasma
Procedure, shortened: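 ADJ/PC6 plasmacytoma (or its cisplatin-resistant subline) was implanted sc as 1 mm3 fragments. On day 20 mice received a single ip injection of drug as a sonicated suspension in arachis oil, at halving doses. Ten days later tumors were dissected and weighed against controls. […] Therapeutic index is MTD/ED90, alongside LD50.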

[7] = test system: A2780; test: In vitro antitumor activity against A2780 cell line.; type: functional, cell-based, Homo sapiens; procedure, shortened: as §1
[8] = test system: A2780; test: In vitro antitumor activity against A2780cisR cell line.; type: functional, cell-based, Homo sapiens; procedure, shortened: as §1
[9] = test system: CH1; test: In vitro antitumor activity against CH1 cell line.; type: functional, cell-based, Homo sapiens; procedure, shortened: as §1
[10] = test system: CH1; test: Resistant factor, determined between IC50 of resistant line to that of CHcisR cell line; type: functional, cell-based; conditions: Homo sapiens; CH1cisR
Procedure, shortened: (§2)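 Resistance factor is the IC50 in the cisplatin-resistant subline divided by the IC50 in its parent line. IC50s came from a 96 h SRB cytotoxicity assay run in quadruplicate wells.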

[11] = test system: 41M; test: Resistant factor was determined between IC50 of cisplatin-resistant human tumor cell lines to that of […] cell line; type: functional, cell-based; procedure, shortened: as §2
[12] = test system: A2780; test: Resistant factor determined between IC50 of resistant line to that of parental A2780 cell line; type: functional, cell-based; conditions: Homo sapiens; procedure, shortened: as §2

IC50 [2]	IC50 [3]	IC50 [4]	IC50 [5]	IC50 [7]	IC50 [8]	IC50 [9]	Substance	LD50 [1]	ED90 [6] [mg/kg]	RF [10]	RF [11]	RF [12]
–	–	–	–	–	–	–	AMMONIO(DICHLORO)PLATINUM(CYCLOHEXYL)AMMONIUM [listing 2 of 2 here]	–	1.4	–	–	–
–	–	–	–	–	–	–	AMMONIO(DICHLORO)[DI(METHYLCARBONYLOXY)]PLATINUM(CYCLOHEXYL)AMMONIUM [listing 2 of 2 here]	–	–	1.4	0.9	10
4.1 µM	4.5 µM	7.1 µM	4.4 µM	2.3 µM	4.8 µM	4 µM	Trans-Amminedichloro hexylamine platinium (II) [listing 1 of 2 here]	–	–	–	–	–
–	–	–	–	–	–	–	Trans-Amminedichloro hexylamine platinium (II) [listing 2 of 2 here]	–	–	1.1	0.9	2.1
1.7 µM	2.4 µM	10 µM	4.7 µM	1.3 µM	4.6 µM	4.3 µM	Trans-Amminedichloro(cycloheptylamine)platinium (II) [listing 1 of 2 here]	–	–	–	–	–
–	–	–	–	–	–	–	Trans-Amminedichloro(cycloheptylamine)platinium (II) [listing 2 of 2 here]	–	–	1.1	0.7	3.4
> 50 µM	> 50 µM	> 50 µM	> 50 µM	> 50 µM	> 50 µM	> 50 µM	Trans-Amminedichloro(diethylamine)platinium (II)	–	–	–	–	–
1.2 µM	0.49 µM	1.5 µM	0.43 µM	0.4 µM	1.4 µM	0.21 µM	trans-(1-Aminoadamantane)Amminedichloro-platinium (II) [listing 1 of 2 here]	–	–	–	–	–
–	–	–	–	–	–	–	trans-(1-Aminoadamantane)Amminedichloro-platinium (II) [listing 2 of 2 here]	–	–	2	2.4	3.6
3.2 µM	4 µM	11.5 µM	5 µM	1.9 µM	5.4 µM	4 µM	trans-Amminedibromo (cyclohexylamine)-platinium (II) [listing 1 of 2 here]	–	–	–	–	–
–	–	–	–	–	–	–	trans-Amminedibromo (cyclohexylamine)-platinium (II) [listing 2 of 2 here]	–	–	1.2	0.8	2.8
–	–	–	–	–	–	–	trans-Amminedichloro(N-methylcyclohexylamine)-platinium (II) [listing 2 of 2 here]	–	–	2.8	0.6	7.8
> 50 µM	> 50 µM	> 50 µM	> 50 µM	26 µM	> 50 µM	> 50 µM	trans-Amminedichloro(quinuclidine)platinium (II)	–	–	–	–	–
4.1 µM	3.1 µM	9.3 µM	4.7 µM	1.5 µM	5.3 µM	3.9 µM	trans-Amminetetrachloro(cyclohexylamine)-platinium (IV) [listing 1 of 2 here]	–	–	–	–	–
–	–	–	–	–	–	–	trans-Amminetetrachloro(cyclohexylamine)-platinium (IV) [listing 2 of 2 here]	–	–	1.2	1.3	3.4
–	–	–	–	–	–	–	trans-Amminetetrachloro(pyridine)-platinium (IV) [listing 2 of 2 here]	–	–	1	0.8	1.7
16 µM	16.5 µM	29 µM	15.5 µM	14 µM	16 µM	15.5 µM	trans-Amminetetrachloro(quinuclidine)-platinium (IV)	–	–	–	–	–
1.2 µM	0.8 µM	2.5 µM	0.6 µM	0.8 µM	3.2 µM	0.55 µM	trans-a,f-Dichloro-b,d-bis(cyclohexylamine)-c,e-dihydroxo-platinium (IV)	–	–	–	–	–
13.3 µM	9.4 µM	45 µM	14 µM	4.5 µM	26.5 µM	10.3 µM	trans-a-Ammine-b,d-dichloro-c,e-dihydrooxy-f-(ethylamine)-platinium (IV) [listing 1 of 2 here]	–	–	–	–	–
–	–	–	–	–	–	–	trans-a-Ammine-b,d-dichloro-c,e-dihydrooxy-f-(ethylamine)-platinium (IV) [listing 2 of 2 here]	–	–	1.4	1.4	5.9
9.5 µM	14.4 µM	27 µM	14.3 µM	3.2 µM	16 µM	10.2 µM	trans-a-Ammine-b,d-dichloro-c,e-dihydroxo-f-(quinuclidine)-platinium (IV) [listing 1 of 2 here]	–	–	–	–	–
–	–	–	–	–	–	–	trans-a-Ammine-b,d-dichloro-c,e-dihydroxo-f-(quinuclidine)-platinium (IV) [listing 2 of 2 here]	–	–	1.4	0.7	5
0.76 µM	1.8 µM	12.1 µM	4.5 µM	1.9 µM	11.6 µM	3.3 µM	trans-a-Ammine-b,d-dichloro-c,e-dihydroxy-f-(diethylamine)-platinium (IV) [listing 1 of 2 here]	–	–	–	–	–
–	–	–	–	–	–	–	trans-a-Ammine-b,d-dichloro-c,e-dihydroxy-f-(diethylamine)-platinium (IV) [listing 2 of 2 here]	–	–	1.4	0.4	6.2
4.3 µM	6.2 µM	19 µM	5.6 µM	3.2 µM	10.6 µM	4.6 µM	trans-a-ammine-b,d-dichloro-f-(cyclohexylamine)-c,e-bis-(ethylcarbamato)platinium (IV)	–	–	–	–	–
1.4 µM and 3.2 µM	1.3 µM and 3.5 µM	6 µM and 16.6 µM	2.1 µM and 2 µM	0.42 µM and 0.8 µM	3 µM and 1.9 µM	1.1 µM and 0.57 µM	trans-a-ammine-b,d-dichloro-f-(cyclohexylamine)-c,e-dihydroxoplatinium (IV)	–	–	–	–	–

Substance	IC50 [2]	IC50 [3]	IC50 [4]	IC50 [5]	IC50 [7]	IC50 [8]	IC50 [9]	LD50 [1]	ED90 [6] [mg/kg]	RF [10]	RF [11]	RF [12]
AMMONIO(DICHLORO)PLATINUM(CYCLOHEXYL)AMMONIUM [listing 1 of 2 here]	0.28 µM and 1.5 µM	0.26 µM and 1.7 µM	2.1 µM and 7.2 µM	0.38 µM and 3.3 µM	–	–	–	17.5 mg/kg and 35 mg/kg	–	–	–	–
AMMONIO(DICHLORO)[DI(METHYLCARBONYLOXY)]PLATINUM(CYCLOHEXYL)AMMONIUM [listing 1 of 2 here]	1.2 µM	1.3 µM	4.8 µM	1.5 µM	0.3 µM	3 µM	1.1 µM	35 mg/kg	–	–	–	–
TRANSPLATIN	70 µM	57 µM	255 µM	68.5 µM	32 µM	260 µM	30 µM	32 mg/kg	–	–	–	–
trans-Amminedichloro(N-methylcyclohexylamine)-platinium (II) [listing 1 of 2 here]	0.48 µM	0.78 µM	3.9 µM	1.1 µM	0.46 µM	3.6 µM	0.38 µM	71 mg/kg	–	–	–	–
trans-Amminetetrachloro(pyridine)-platinium (IV) [listing 1 of 2 here]	4.1 µM	5.3 µM	14.5 µM	4.8 µM	3.2 µM	5.6 µM	4.7 µM	> 100 mg/kg	–	–	–	–
trans-a-Ammine-b,d-dichloro-c,e-dihydrooxy-f-(Morphiline)-platinium (IV)	54 µM	26 µM	47 µM	28.3 µM	10.9 µM	47 µM	17.3 µM	82 mg/kg	–	–	–	–
trans-a-Ammine-b,d-dichloro-c,e-dihydrooxy-f-(cyclopentylamine)-platinium (IV)	1.3 µM	1.1 µM	7 µM	1.9 µM	0.95 µM	5.2 µM	1.1 µM	15 mg/kg	–	–	–	–
trans-a-Ammine-b,d-dichloro-c,e-dihydroxo-f-(1,1,3,3-tetramethyl butylamine)-platinium (IV)	1 µM	0.48 µM	1.8 µM	0.55 µM	0.4 µM	2.2 µM	0.36 µM	29 mg/kg	–	–	–	–
trans-a-Ammine-b,d-dichloro-c,e-dihydroxo-f-(N-methylcyclohexylamine)-platinium (IV)	1.6 µM	2.3 µM	6.9 µM	2.9 µM	1.3 µM	5 µM	1.3 µM	29 mg/kg	–	–	–	–
trans-a-Ammine-b,d-dichloro-c,e-dihydroxo-f-(exo-2-aminonorbornane)-platinium (IV)	1.5 µM	1.4 µM	4.4 µM	1.7 µM	0.25 µM	3 µM	1.4 µM	17.5 mg/kg	–	–	–	–
trans-a-Ammine-b,d-dichloro-c,e-dihydroxy-f-(benzylamine)-platinium (IV)	1.3 µM	1.3 µM	8.2 µM	1.9 µM	1.1 µM	4.2 µM	1.1 µM	71 mg/kg	–	–	–	–
trans-a-ammine-b,d-dichloro-f-(2-propylamine)-c,e-dihydroxoplatinium (IV)	4.6 µM and 9.2 µM	3.2 µM and 3.9 µM	9.2 µM and 30.5 µM	5.5 µM and 4.9 µM	0.54 µM and 0.99 µM	4.7 µM and 7.2 µM	2.4 µM and 1.4 µM	18 mg/kg and 35 mg/kg	–	–	–	–
